Reference: paper PMC3701955 (Bioorganic & medicinal chemistry, 2012)
Read-outs that look alike come from different tables or passages of the source.

Tests used:
OTR of the CNS = target: T1, OTR of the CNS (Rattus norvegicus, UniProt P70536); assay: PET imaging of the brain using a rat model; format: in vivo, Sprague–Dawley rats; conditions: rats, 90 min ([18F]3) or 45 min ([11C]4) scan
T1 sequence (P70536 1-388): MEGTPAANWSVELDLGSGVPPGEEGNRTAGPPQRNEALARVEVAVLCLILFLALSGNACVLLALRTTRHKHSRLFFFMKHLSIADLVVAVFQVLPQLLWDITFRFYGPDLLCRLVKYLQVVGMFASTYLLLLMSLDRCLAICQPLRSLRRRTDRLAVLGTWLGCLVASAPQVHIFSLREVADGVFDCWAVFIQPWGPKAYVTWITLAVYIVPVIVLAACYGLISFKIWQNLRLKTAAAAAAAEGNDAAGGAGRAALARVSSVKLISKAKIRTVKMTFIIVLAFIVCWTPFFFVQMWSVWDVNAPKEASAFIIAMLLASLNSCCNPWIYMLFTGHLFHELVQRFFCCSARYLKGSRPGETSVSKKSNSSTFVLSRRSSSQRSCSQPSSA

OTR and V1aR = assay: Receptor autoradiography with the radioligand on prairie vole brain slices; format: binding; conditions: 70 pM radioligand
In short: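 Prairie vole brains were cut at 20 μm from prefrontal cortex through nucleus accumbens and ventral pallidum, stored at −80 °C, and thawed. Sections were dipped in 0.1% paraformaldehyde/PBS pH 7.4 and rinsed in 50 mM Tris pH 7.4. They were incubated 1 h with 70 pM radioiodinated test compound without competitor, then washed in 50 mM Tris + 2% MgCl2 pH 7.4, air-dried, and exposed to film 72 h. Six animals per study.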

[1] = format: in vivo; conditions: female Sprague–Dawley rats, iv; for Biodistribution of radioactivity in brain region, Amygdala / Biodistribution of radioactivity in brain region, Basal Hypothalamus / Biodistribution of radioactivity in brain region, Cerebellum / Biodistribution of radioactivity in brain region, Dorsal Striatum / Biodistribution of radioactivity in brain region, Remaining Brain / Biodistribution of radioactivity, Blood / Biodistribution of radioactivity, Heart / Biodistribution of radioactivity, Kidney / Biodistribution of radioactivity, Liver / Biodistribution of radioactivity, Lung / Biodistribution of radioactivity, Muscle / Biodistribution of radioactivity, Uterus / Biodistribution of radioactivity, Brain: mean ± SD; for Biodistribution of radioactivity, Brain: total brain
rodent OTR = conditions: prairie vole brain sections

Structure (SMILES): CS(=O)(=O)N1CCC(Oc2ccc(CC(=O)N3CCC(N4C(=O)CCc5ccccc54)CC3)c(O[11CH3])c2)CC1 [[^11C]4, 1-(1-(2-(2-[^11C]methoxy-4-((1-(methylsulfonyl)piperidin-4-yl)oxy)phenyl)acetyl)piperidin-4-yl)-3,4-dihydroquin olin-2(1H)-one]
- viability for in vivo PET imaging of brain OTR (OTR of the CNS): not viable for in vivo PET imaging of the OTR of the CNS

Structure (SMILES): CS(=O)(=O)N1CCC(Oc2ccc(CC(=O)N3CCC(N4C(=O)CCc5ccccc54)CC3)c(OC/C=C\[125I])c2)CC1 [[^125I]2, (Z)-1-(1-(2-(2-(3-[125I] Iodoallyloxy)-4-(1-(methylsulfonyl)piperidin-4-yloxy)phenyl)acetyl)piperidin-4-yl)-3,4-dihydroquinolin-2(1H)-one]
- autoradiographic binding to brain regions (OTR and V1aR): bind to receptors in the NAcc and VP
- in vivo stability of the radiolabel (thyroid / bone uptake over time) [1]: broken down readily in vivo at the iodine position
- Biodistribution of radioactivity in brain region, Amygdala ([1]; 15 min): 0.06 ± 0.01 %ID/g
- Biodistribution of radioactivity in brain region, Basal Hypothalamus ([1]; 15 min): 0.04 ± 0.01 %ID/g
- Biodistribution of radioactivity in brain region, Cerebellum ([1]; 15 min): 0.03 ± 0.01 %ID/g
- Biodistribution of radioactivity in brain region, Dorsal Striatum ([1]; 15 min): 0.03 ± 0.01 %ID/g
- Biodistribution of radioactivity in brain region, Remaining Brain ([1]; 15 min): 0.03 ± 0.01 %ID/g
- Biodistribution of radioactivity, Blood ([1]; 15 min): 0.22 ± 0.14 %ID/g
- Biodistribution of radioactivity, Heart ([1]; 15 min): 0.51 ± 0.41 %ID/g
- Biodistribution of radioactivity, Kidney ([1]; 15 min): 0.38 ± 0.20 %ID/g
- Biodistribution of radioactivity, Liver ([1]; 15 min): 2.12 ± 1.73 %ID/g
- Biodistribution of radioactivity, Lung ([1]; 15 min): 1.79 ± 1.78 %ID/g
- Biodistribution of radioactivity, Muscle ([1]; 15 min): 0.10 ± 0.09 %ID/g
- Biodistribution of radioactivity, Uterus ([1]; 15 min): 0.22 ± 0.16 %ID/g
- Biodistribution of radioactivity, Brain ([1]; 15 min): 0.02 ± 0.01 %ID/g
- Biodistribution of radioactivity in brain region, Amygdala ([1]; 30 min): 0.08 ± 0.06 %ID/g
- Biodistribution of radioactivity in brain region, Basal Hypothalamus ([1]; 30 min): 0.03 ± 0.01 %ID/g
- Biodistribution of radioactivity in brain region, Cerebellum ([1]; 30 min): 0.03 ± 0.01 %ID/g
- Biodistribution of radioactivity in brain region, Dorsal Striatum ([1]; 30 min): 0.03 ± 0.01 %ID/g
- Biodistribution of radioactivity in brain region, Remaining Brain ([1]; 30 min): 0.02 ± 0.01 %ID/g
- Biodistribution of radioactivity, Blood ([1]; 30 min): 0.23 ± 0.23 %ID/g
- Biodistribution of radioactivity, Heart ([1]; 30 min): 0.39 ± 0.38 %ID/g
- Biodistribution of radioactivity, Kidney ([1]; 30 min): 0.31 ± 0.27 %ID/g
- Biodistribution of radioactivity, Liver ([1]; 30 min): 1.91 ± 1.88 %ID/g
- Biodistribution of radioactivity, Lung ([1]; 30 min): 1.02 ± 1.13 %ID/g
- Biodistribution of radioactivity, Muscle ([1]; 30 min): 0.09 ± 0.08 %ID/g
- Biodistribution of radioactivity, Uterus ([1]; 30 min): 0.16 ± 0.16 %ID/g
- Biodistribution of radioactivity, Brain ([1]; 30 min): 0.02 ± 0.01 %ID/g
- Biodistribution of radioactivity in brain region, Amygdala ([1]; 60 min): 0.06 ± 0.01 %ID/g
- Biodistribution of radioactivity in brain region, Basal Hypothalamus ([1]; 60 min): 0.03 ± 0.01 %ID/g
- Biodistribution of radioactivity in brain region, Cerebellum ([1]; 60 min): 0.03 ± 0.01 %ID/g
- Biodistribution of radioactivity in brain region, Dorsal Striatum ([1]; 60 min): 0.02 ± 0.01 %ID/g
- Biodistribution of radioactivity in brain region, Remaining Brain ([1]; 60 min): 0.02 ± 0.01 %ID/g
- Biodistribution of radioactivity, Heart ([1]; 60 min): 0.39 ± 0.12 %ID/g
- Biodistribution of radioactivity, Kidney ([1]; 60 min): 0.46 ± 0.04 %ID/g
- Biodistribution of radioactivity, Liver ([1]; 60 min): 3.01 ± 0.50 %ID/g
- Biodistribution of radioactivity, Lung ([1]; 60 min): 0.66 ± 0.32 %ID/g
- Biodistribution of radioactivity, Muscle ([1]; 60 min): 0.15 ± 0.03 %ID/g
- Biodistribution of radioactivity, Uterus ([1]; 60 min): 0.31 ± 0.08 %ID/g
- Biodistribution of radioactivity, Brain ([1]; 60 min): 0.02 ± 0.01 %ID/g
- Biodistribution of radioactivity in brain region, Basal Hypothalamus ([1]; 120 min): 0.04 ± 0.01 %ID/g
- Biodistribution of radioactivity in brain region, Cerebellum ([1]; 120 min): 0.03 ± 0.01 %ID/g
- Biodistribution of radioactivity in brain region, Dorsal Striatum ([1]; 120 min): 0.02 ± 0.01 %ID/g
- Biodistribution of radioactivity in brain region, Remaining Brain ([1]; 120 min): 0.02 ± 0.01 %ID/g
- Biodistribution of radioactivity, Blood ([1]; 120 min): 0.31 ± 0.17 %ID/g
- Biodistribution of radioactivity, Kidney ([1]; 120 min): 0.29 ± 0.15 %ID/g
- Biodistribution of radioactivity, Liver ([1]; 120 min): 1.91 ± 1.02 %ID/g
- Biodistribution of radioactivity, Lung ([1]; 120 min): 0.41 ± 0.27 %ID/g
- Biodistribution of radioactivity, Muscle ([1]; 120 min): 0.10 ± 0.05 %ID/g
- Biodistribution of radioactivity, Uterus ([1]; 120 min): 0.22 ± 0.13 %ID/g
- Biodistribution of radioactivity, Brain ([1]; 120 min): 0.02 ± 0.01 %ID/g

Structure (SMILES): COc1cc(OC2CCN(S(C)(=O)=O)CC2)ccc1CC(=O)N1CCC(N2C(=O)CCc3ccccc32)CC1 [Compound 4, 1-(1-(2-(2-Methoxy-4-((1-(methylsulfonyl)piperidin-4-yl)oxy)phenyl)acetyl)piperidin-4-yl)-3,4-dihydroquinolin-2(1H)-one]
- selectivity for the rodent OTR over V1aR (rodent OTR): four times more selective
